PMC9990178 (Cell Chemical Biology, 2023)
pKd: −log10 of the molar value.

Tests used:
Smad3 phosphorylation [1] = assay: N protein-induced Smad3 phosphorylation/activation in HFL-1 cells; format: cell-based, human
Smad3 = Smad3 (Homo sapiens, UniProt P84022); assay: ITC assay, RMY-205 binding to Smad3
How it was run: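 Isothermal titration calorimetry. Sample cell loaded with GST-Smad3 at 20 µM; injector loaded with test compound at 0.2 mM. Compound titrated stepwise into the Smad3 solution, with PBS as control. Heat changes analyzed to derive binding.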

MH1 domain of Smad3 = MH1 domain of Smad3 (Homo sapiens, UniProt P84022); assay: ITC assay, binding to MH1 domain of Smad3
Chain of MH1 domain of Smad3 (P84022 10-136 limits assumed): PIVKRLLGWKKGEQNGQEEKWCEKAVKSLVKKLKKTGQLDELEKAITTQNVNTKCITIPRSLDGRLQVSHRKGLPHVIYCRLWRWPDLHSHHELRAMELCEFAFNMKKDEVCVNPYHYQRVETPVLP

Smad2 = Smad2 (Homo sapiens, UniProt Q15796); assay: ITC assay, binding to Smad2; conditions: GST-tagged protein
Chain of Smad2 (Q15796 whole entry): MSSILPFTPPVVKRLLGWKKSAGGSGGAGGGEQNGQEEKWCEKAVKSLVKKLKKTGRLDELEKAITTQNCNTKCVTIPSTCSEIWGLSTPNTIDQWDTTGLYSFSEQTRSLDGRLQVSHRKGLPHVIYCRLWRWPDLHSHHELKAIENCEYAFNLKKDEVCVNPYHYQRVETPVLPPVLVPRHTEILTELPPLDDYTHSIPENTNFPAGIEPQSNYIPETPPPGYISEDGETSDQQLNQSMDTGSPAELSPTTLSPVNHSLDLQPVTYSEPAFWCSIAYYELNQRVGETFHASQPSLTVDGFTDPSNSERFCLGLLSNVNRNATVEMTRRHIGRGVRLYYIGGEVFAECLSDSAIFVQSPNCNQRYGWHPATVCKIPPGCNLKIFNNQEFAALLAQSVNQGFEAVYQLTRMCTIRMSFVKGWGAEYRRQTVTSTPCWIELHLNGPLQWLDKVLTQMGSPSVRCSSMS

TβRI = TβRI (Homo sapiens, UniProt P36897); assay: ITC assay, binding to TβRI; conditions: GST-tagged protein
Chain of TβRI (P36897 34-503): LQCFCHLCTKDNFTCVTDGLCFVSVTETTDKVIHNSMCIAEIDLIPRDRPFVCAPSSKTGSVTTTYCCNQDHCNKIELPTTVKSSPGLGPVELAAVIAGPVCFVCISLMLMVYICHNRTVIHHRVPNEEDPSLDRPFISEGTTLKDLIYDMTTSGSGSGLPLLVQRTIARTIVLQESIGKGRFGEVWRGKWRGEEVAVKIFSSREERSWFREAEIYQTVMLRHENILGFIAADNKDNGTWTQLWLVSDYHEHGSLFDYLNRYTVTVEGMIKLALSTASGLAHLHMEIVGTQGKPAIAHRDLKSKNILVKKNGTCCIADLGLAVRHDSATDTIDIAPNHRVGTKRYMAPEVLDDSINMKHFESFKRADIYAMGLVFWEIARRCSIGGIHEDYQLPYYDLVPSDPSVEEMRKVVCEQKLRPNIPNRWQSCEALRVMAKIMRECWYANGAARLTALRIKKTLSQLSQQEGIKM

α-SMA = assay: N protein-induced α-SMA/COL1A1 expression; format: cell-based, human
How it was run: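 HFL-1 cells transfected with N protein plasmid, then exposed to test compounds (10 µM for derivative comparison; otherwise varied times and doses). α-SMA and COL1A1 measured by western blot, normalized to tubulin. For collagen secretion, culture medium concentrated, held 16 h at 4°C and centrifuged; pellet dissolved in 0.05 M acetic acid, stained with Sirius red, washed, extracted, and read at 530 nm.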

[2] = tested on: CAGA luciferase reporter gene (a Smad3/4-dependent reporter); assay: CAGA luciferase reporter; format: cell-based, human; conditions: 20 μM, Smad3-dependent manner
How it was run: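 Cells co-transfected with a CAGA luciferase reporter (Smad3/4-dependent), a β-galactosidase expression vector and other plasmids, including N protein. Lysed 24 h after transfection; luciferase and β-gal activities measured. Luciferase activity normalized to β-gal to correct for transfection efficiency.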

[3] = Pharmacokinetic analysis in ICR mice; format: in vivo; conditions: male, mouse, plasma
How it was run: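 Male ICR mice (8 weeks) received a single dose of test compound: 2 mg/kg i.v., or 10 mg/kg i.p. or by oral gavage. Blood sampled at 5, 15 and 30 min and at 1, 2, 4, 8 and 24 h. Plasma obtained by centrifugation at 1,500g for 10 min, and compound content in plasma assayed.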

Smad2 phosphorylation = assay: N protein-induced Smad2 phosphorylation in HFL-1 cells; format: cell-based, human; conditions: 20 μM, 36 h
How it was run: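 HFL-1 cells transfected overnight with N protein plasmid, then exposed to test compound for 36 h (20 µM unless specified). Lysates boiled 10 min in SDS buffer, run on SDS-PAGE, transferred to PVDF and immunoblotted with ECL detection. p-Smad2 and p-Smad3 band intensities normalized to tubulin.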

TGF-β/Smad signaling = assay: TGF-β-induced Smad3 phosphorylation and α-SMA/COL1A1 expression in cell lines; format: cell-based, human; conditions: 36 h
Smad3 phosphorylation [4] = assay: Nocodazole-induced Smad3 phosphorylation; format: cell-based, human; conditions: HFL-1, LX-2, and AC-16 cells; nocodazole 100 ng/mL, 12 h
TβRI-Smad2 interaction = TβRI-Smad2 interaction (Homo sapiens, UniProt Q15796); assay: Co-IP, N protein-induced TβRI-Smad2 interaction; format: cell-based; conditions: coIP
Chain of TβRI-Smad2 interaction (Q15796 2-467 limits assumed): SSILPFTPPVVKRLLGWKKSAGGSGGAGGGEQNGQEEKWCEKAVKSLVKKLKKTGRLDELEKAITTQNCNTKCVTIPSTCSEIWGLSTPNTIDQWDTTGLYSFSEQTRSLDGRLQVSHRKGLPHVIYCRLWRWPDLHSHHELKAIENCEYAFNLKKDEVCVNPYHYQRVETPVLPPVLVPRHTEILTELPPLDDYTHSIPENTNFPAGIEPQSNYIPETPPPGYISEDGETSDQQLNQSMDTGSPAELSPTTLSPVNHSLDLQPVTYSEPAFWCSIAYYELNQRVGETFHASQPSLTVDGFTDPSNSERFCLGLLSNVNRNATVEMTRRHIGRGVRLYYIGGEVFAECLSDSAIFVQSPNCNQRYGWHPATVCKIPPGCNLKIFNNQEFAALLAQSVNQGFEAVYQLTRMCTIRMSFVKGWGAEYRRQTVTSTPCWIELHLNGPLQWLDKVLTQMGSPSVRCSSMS
How it was run: (§1)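 HFL-1 cells transfected with an N protein plasmid using ViaFect. Lysates incubated 3 h with primary antibody plus protein G-Sepharose beads. Beads washed three times with NP-40 lysis buffer. Immunoprecipitates boiled in SDS loading buffer, resolved by SDS-PAGE, transferred to PVDF and probed; bands detected by enhanced chemiluminescence.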

[5] = tested on: N protein-TβRI, TβRI-TβRII, TβRI-FKBP12 interactions; assay: Co-IP, interactions N protein-TβRI, TβRI-TβRII, TβRI-FKBP12; format: cell-based, human; conditions: HFL-1 cells
How it was run: as §1

TβRI polymerization = TβRI polymerization (Homo sapiens, UniProt P36897); assay: Crosslinking assay, N protein-induced TβRI polymerization; format: cell-based; conditions: HFL-1 cells, 24 h
Chain of TβRI polymerization (P36897 34-503): as the sequence (P36897 34-503) above

MH1-MH2 interaction = MH1-MH2 interaction (Homo sapiens, UniProt P84022); assay: coIP and GST pull-down, MH1-MH2 interaction of Smad3; format: biochemical; conditions: coIP assay, GST pull-down assay
Chain of MH1-MH2 interaction (P84022 10-136 limits assumed): as the sequence (P84022 10-136 limits assumed) above
Chain of MH1-MH2 interaction (P84022 232-425 partner limits assumed): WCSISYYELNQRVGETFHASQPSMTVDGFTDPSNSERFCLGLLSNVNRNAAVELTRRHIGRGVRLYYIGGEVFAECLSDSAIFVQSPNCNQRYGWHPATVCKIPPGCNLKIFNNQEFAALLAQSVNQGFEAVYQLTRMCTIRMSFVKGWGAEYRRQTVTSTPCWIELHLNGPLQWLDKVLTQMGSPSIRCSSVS
How it was run: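 GST-tagged proteins expressed in E. coli BL21 and purified on glutathione-sepharose; His-tagged proteins purified on Ni-NTA. GST or GST-fusion bound to glutathione beads in PBS for 1 h at 4°C, washed with PBS, then with modified NP-40 buffer. CoIP: lysates incubated 3 h with antibody plus protein G-Sepharose, washed, and immunoblotted.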

[6] = tested on: Smad2/3 nuclear translocation; assay: Smad2/3 nuclear translocation in HFL-1 cells; format: cell-based, human; conditions: 24 h
How it was run: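 HFL-1 cells expressing N protein treated with test compound for 24 h. Fixed in 4% formaldehyde and blocked in PBS with 3% BSA and 0.2% Triton X-100. Primary antibody overnight at 4°C; secondary antibody 1 h at room temperature in the dark; nuclei stained with DAPI for 10 min. Smad2/3 localization imaged by confocal microscopy.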

[7] = tested on: IL6, IL8, CCL2, CXCL10 mRNA; assay: qRT-PCR of N protein-induced cytokine mRNA in HFL-1 cells; format: cell-based, human; conditions: 20 μM
[8] = tested on: Smad3 binding to promoters; assay: ChIP assay, Smad3 binding to cytokine gene promoters in HFL-1 cells; format: cell-based, human; conditions: ChIP analysis
How it was run: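 HFL-1 cells crosslinked with 1% formaldehyde for 10 min at room temperature, washed in ice-cold PBS, and lysed in SDS lysis buffer (1% SDS, 10 mM EDTA, 50 mM Tris pH 8.1) with protease inhibitors. Chromatin sonicated to 500–1000 bp, then incubated overnight at 4°C with antibody or rabbit IgG. Complexes pulled down on protein G-Sepharose, washed, eluted, crosslinks reversed, proteinase K-treated.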

[9] = tested on: THP1 macrophages and differentiated HL60 neutrophils; assay: Transwell chemotaxis assay, recruitment by N protein-expressing HFL-1 cells; format: cell-based, human; conditions: 20 μM
How it was run: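 HFL-1 cells in 24-well plates transfected with plasmids for 12 h, then switched to serum-free Ham's F12 for a further 24 h. THP-1 macrophages seeded in the upper transwell chamber and incubated 16 h. Non-migrated cells removed with a swab; migrated cells stained with crystal violet.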

[10] = tested on: primary mouse pulmonary fibroblasts; format: cell-based; conditions: 20 μM, 36 h
How it was run: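 Primary pulmonary fibroblasts grown out from minced mouse lung (1 mm³ explants) in DMEM with 10% FBS; medium changed every 2 days, passaged with trypsin after one week. Cells transfected with N protein plasmid, then treated with test compound at 20 µM for 36 h. α-SMA and COL1A1 measured by western blot, normalized to tubulin.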

[11] = tested on: primary bone marrow-derived macrophages (BMDMs) and primary neutrophils; format: cell-based; conditions: mouse primary lung fibroblasts expressing N protein, 20 μM
How it was run: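 BMDMs: mouse tibial marrow flushed, red cells lysed, filtered at 40 µm, cultured 8 days in DMEM with 25% L929-conditioned medium. Neutrophils: isolated from marrow on a Percoll gradient (52/64/72%) at 1,545 g for 30 min at room temperature; 64/72% interface collected. Migration of both cell types toward N protein-expressing primary lung fibroblasts assessed.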

[12] = tested on: N protein-induced pulmonary fibrosis; assay: N protein; format: in vivo, C57BL/6J mice; conditions: 10 mg/kg weekly for 30 days
How it was run: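 Male C57BL/6J mice (8 weeks) given N protein-expressing AAV or control AAV intranasally in 50 µL PBS. From day 4, test compound 10 mg/kg in saline given i.p. weekly. Sacrificed at day 30; n = 6 per group. Lung Smad3 phosphorylation assessed by western blot.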

[13] = tested on: Adriamycin-induced renal fibrosis; assay: Adriamycin-induced renal fibrosis mouse model; format: in vivo, C57BL/6J mice; conditions: 3 mg/kg intraperitoneally daily, 7 days
[14] = Body and organ weight, behavior during RMY-205 administration; format: in vivo, mice
TβRI phosphorylation = assay: N protein-induced TβRI phosphorylation in HFL-1 cells; format: cell-based, human; conditions: 10 μM, 24 h

Chain of Smad3 (P84022 whole entry): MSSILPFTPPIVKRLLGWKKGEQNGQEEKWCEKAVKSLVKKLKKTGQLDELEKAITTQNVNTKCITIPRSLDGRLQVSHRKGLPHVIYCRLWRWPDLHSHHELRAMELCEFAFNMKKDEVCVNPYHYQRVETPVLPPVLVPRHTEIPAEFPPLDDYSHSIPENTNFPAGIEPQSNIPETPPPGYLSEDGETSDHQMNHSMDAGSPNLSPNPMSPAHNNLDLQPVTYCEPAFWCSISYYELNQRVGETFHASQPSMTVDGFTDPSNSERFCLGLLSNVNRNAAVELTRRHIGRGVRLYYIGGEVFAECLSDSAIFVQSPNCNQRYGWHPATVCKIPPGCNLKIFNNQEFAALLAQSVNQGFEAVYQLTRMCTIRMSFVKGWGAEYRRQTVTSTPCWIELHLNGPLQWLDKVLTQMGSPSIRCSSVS

Question: For `COc1cc2c(cc1OC)CN(C(=O)/C=C/c1c(-c3ccccc3)n(C)c3ncccc13)CC2` [(E)-SIS3], which “N protein-induced Smad3 activation” value (Smad3 phosphorylation [1]; 3 μM, 36 h) is on record?
Answer: The value was “no inhibitory effect”.

Question: What does the source list for `O=c1c(O)c(N2CCN(Cc3ccc(Br)cc3F)CC2)oc2ccccc12` [RMY-205, 2-(4-(4-bromo-2-fluorobenzyl)piperazin-1-yl)-3-hydroxy-4H-chromen-4-one]?
Answer: pKd (Smad3): 5.10; pKd (MH1 domain of Smad3): 4.88; binding to Smad2 (Smad2): not to either Smad2 or TβRI; binding to TβRI (TβRI): not to either Smad2 or TβRI; N protein-induced α-SMA and COL1A1 expression levels and collagen secretion (α-SMA; HFL-1 cells, time- and dose-dependent manner): downregulate; α-SMA inhibition ratio (%) (α-SMA; N-protein transfected HFL-1 cells, 10 μM, 24 h): 50.9 ± 14.0%; N protein-induced transactivation activity of Smad [2]: inhibited; AUC ([3]; ip, 10 mg/kg): 2130 ng·h/mL; AUC(0-inf) ([3]; ip, 10 mg/kg): 2130 ng·h/mL; Cmax ([3]; ip, 10 mg/kg): 1820 ng/mL; Tmax ([3]; ip, 10 mg/kg): 0.19 h; bioavailability ([3]; ip, 10 mg/kg): 42.8%; half-life ([3]; ip, 10 mg/kg): 8.26 h; AUC ([3]; iv, 2 mg/kg): 995 ng·h/mL; AUC(0-inf) ([3]; iv, 2 mg/kg): 995 ng·h/mL; Vd ([3]; iv, 2 mg/kg): 3 L/kg; clearance ([3]; iv, 2 mg/kg): 34 mL/min/kg; half-life ([3]; iv, 2 mg/kg): 1.98 h; AUC ([3]; po, 10 mg/kg): 1870 ng·h/mL; AUC(0-inf) ([3]; po, 10 mg/kg): 1870 ng·h/mL; Cmax ([3]; po, 10 mg/kg): 1040 ng/mL; Tmax ([3]; po, 10 mg/kg): 0.33 h; bioavailability ([3]; po, 10 mg/kg): 37.6%; half-life ([3]; po, 10 mg/kg): 2.55 h; N protein-induced phosphorylation of Smad3 (Smad3 phosphorylation [1]; 20 μM, 36 h): inhibition; N protein-induced phosphorylation of Smad2 (Smad2 phosphorylation): not of Smad2; TGF-β-induced Smad3 phosphorylation and α-SMA and COL1A1 expression (TGF-β/Smad signaling; HFL-1, AC16, LX-2 and human primary dermal cells, TGF-β 2 ng/mL): effectively inhibited; inhibition of TGF-β-induced Smad3 phosphorylation and α-SMA expression, compared with (E)-SIS3 (TGF-β/Smad signaling; HFL-1 cells, (E)-SIS3 3 μM): comparable with that by (E)-SIS3; nocodazole-induced Smad3 phosphorylation (Smad3 phosphorylation [4]): inhibited; N protein-induced TβRI interaction with Smad2 (TβRI-Smad2 interaction): not with Smad2; interactions between N protein and TβRI, TβRI and TβRII, or TβRI and FKBP12 [5]: did not interfere; N protein-induced TβRI polymerization (TβRI polymerization; 20 μM): not influenced; interaction between MH1 and MH2 domains (MH1-MH2 interaction): substantially enhance; N protein-induced Smad2/3 nuclear translocation ([6]; 20 μM): blocked; N protein-induced mRNA expression of IL6, IL8, CCL2, and CXCL10 [7]: downregulated; Smad3 binding to the promoters of genes of cytokines [8]: inhibited; recruiting THP1 macrophages and differentiated HL60 neutrophils by N protein [9]: attenuation; N protein-elevated mRNA of CCL2, CXCL10, and IL-6 expression and their release levels [10]: suppression; N protein-induced α-SMA and COL1A1 expression [10]: significantly inhibited; recruitment of primary BMDMs and primary neutrophils [11]: abolished; N protein-induced phosphorylation of Smad3 in lung [12]: suppression; N protein-induced secretion of CCL2, CXCL10, and IL-6 in bronchoalveolar lavage fluid [12]: suppression; N protein-promoted infiltration of macrophages and neutrophils in the lung tissue [12]: markedly attenuated; alveolar septal thickening, α-SMA expression and collagen deposition ([12]; intraperitoneally): alleviated alveolar septal thickening and decreased α-SMA expression and collagen deposition; renal fibrosis, Smad3 phosphorylation and COL1A1 expression induced by Adriamycin [13]: effectively alleviate; weight of the mice and of various organs (heart, liver, spleen, lungs, kidneys) ([14]; 10 mg/kg for 30 days): not significantly changed; behavior, weight of the body or various organs ([14]; during administration of RMY-205): no abnormal behavior or weight loss

Question: With `Cc1cccc(-c2[nH]c(C(C)(C)C)nc2-c2ccc3c(c2)OCO3)n1` [SB505124, reference compound] as the molecule, how does the “N protein-induced expression of α-SMA and COL1A1” value (α-SMA; HFL-1 cells, 10 μM, 24 h) read?
Answer: Its value is “failed to elevate”.

Question: And the “N protein-induced Smad phosphorylation, nuclear translocation, and transactivation activity” value (Smad3 phosphorylation [1]; 10 μM, 24 h)?
Answer: Its value is “lost its ability to induce”.

Question: What about the “N protein-induced TβRI polymerization” value (TβRI polymerization; 10 μM) of the same molecule?
Answer: Its value is “could not prevent”.

Question: And the “Smad2/3 localization in the presence of N protein” value ([6]; 10 μM)?
Answer: Its value is “remain in the cytosol”.

Question: What about the “N protein-induced TβRI phosphorylation” value (TβRI phosphorylation) of the same molecule?
Answer: The value was “could block”.
